The experiment has as its system Entamoeba histolytica. Description: Antiamoebic activity against Entamoeba histolytica HM1 IMSS after 72 hrs by serial dilution method. The experiment is classed as functional, organism-based. Put shortly:
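Compounds were dissolved in DMSO and diluted in medium to 1 mg/mL, then to 0.1 mg/mL, with two-fold serial dilutions in microplate wells. Metronidazole was the standard. Each well got 1.7 × 10⁴ trophozoites, was gassed with N₂ and held at 37 °C for 72 h. Plates were methanol-fixed, eosin-stained and solubilised in 0.1 N NaOH, and OD was read at 490 nm. IC50 came from linear regression of % inhibition versus log dose.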

Structures are written as SMILES.

As for `CC1CN(C(N)=S)N=C1c1ccccc1` (stereo not given), the half-inhibitory concentration (IC50) was 10.3 µM. In turn, `Cc1ccccc1NC(=S)N1CC(C)C(c2ccccc2)=N1` (stereo not given) gave an IC50 of 4.57 µM. With `CC1CN(C(=S)NCc2ccccc2Cl)N=C1c1ccccc1` (stereo not given) the figure was 4.62 µM; with `CC1CN(C(=S)N2CCN(c3ccccc3)CC2)N=C1c1ccccc1` (stereo not given), 8.69 µM. `CC(C)CNC(=S)N1CC(C)C(c2ccccc2)=N1` (stereo not given): the half-maximal inhibitory concentration (IC50) amounted to 9.13 µM. As for `CC1CN(C(=S)NC2CCCC2)N=C1c1ccccc1` (stereo not given), half-maximal inhibition (IC50) was put at 8.75 µM. With `CC(C)NC(=S)N1CC(C)C(c2ccccc2)=N1` (stereo not given) the figure was 15.2 µM. With `CCCCNC(=S)N1CC(C)C(c2ccccc2)=N1` (stereo not given) the figure was 4.32 µM; with `CC1CN(C(=S)NC2CCCCC2)N=C1c1ccccc1` (stereo not given), 6.63 µM; with `CC1CN(C(=S)NC2CCCCCCC2)N=C1c1ccccc1` (stereo not given), 2.32 µM.

For the origin of these results see ChEMBL document CHEMBL1149768, “Novel Pd(II) complexes of 1-N-substituted 3-phenyl-2-pyrazoline derivatives and evaluation of antiamoebic activity” (Eur J Med Chem, 2008).
